Results as given in ChEMBL document CHEMBL1123918, “Thromboxane synthetase inhibitors and antihypertensive agents. 4. N-[(1H-imidazol-1-yl)alkyl] derivatives of quinazoline-2,4(1H,3H)-diones, quinazolin-4(3H)-ones, and 1,2,3-benzotriazin-4(3H)-ones” (J Med Chem, 1987).
Calls of active or inactive are those of the source.

How the values were obtained:
[1] = target: T1, Thromboxane-A synthase (Rattus norvegicus) (UniProt P49430); assay: Tested for antihypertensive activity in spontaneously hypertensive rats at 100 mg/kg peroral dosage for 2 days; I is inactive; format: functional, organism-based; design: dose 100 mg/kg
T1 sequence (whole entry): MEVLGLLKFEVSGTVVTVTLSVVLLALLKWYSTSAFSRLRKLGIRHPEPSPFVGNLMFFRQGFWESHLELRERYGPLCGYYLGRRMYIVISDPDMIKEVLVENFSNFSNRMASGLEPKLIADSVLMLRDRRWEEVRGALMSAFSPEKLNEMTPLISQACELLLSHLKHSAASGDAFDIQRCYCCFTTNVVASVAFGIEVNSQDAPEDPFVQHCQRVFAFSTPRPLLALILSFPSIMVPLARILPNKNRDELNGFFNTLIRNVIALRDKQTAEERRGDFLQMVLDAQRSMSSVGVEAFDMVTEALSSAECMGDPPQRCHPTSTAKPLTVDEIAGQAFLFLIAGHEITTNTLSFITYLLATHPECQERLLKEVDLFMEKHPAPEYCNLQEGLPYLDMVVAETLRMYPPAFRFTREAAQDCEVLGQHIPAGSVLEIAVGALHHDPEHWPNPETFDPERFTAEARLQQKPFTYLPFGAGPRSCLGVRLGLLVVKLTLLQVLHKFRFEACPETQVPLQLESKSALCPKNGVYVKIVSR
Outline: (§1)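 Male 16-week-old Okamoto SHR (mean arterial pressure about 170 mmHg) gavaged with compound suspended in 2% preboiled starch (50 mg/mL) at 100 mg/kg or less, with 0.9% NaCl load 25 mL/kg; identical second dose without saline 24 h later. Mean arterial pressure measured 28 h after first dose; one to three rats per compound.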

[2] = target: T2, Thromboxane-A synthase (Rattus norvegicus, UniProt P49430); assay: Tested for inhibition of thromboxane synthetase from spontaneously hypertensive rats
T2 sequence (P49430 whole entry): T1 sequence (whole entry)
Outline: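 Washed SHR platelets in oxygenated Krebs phosphate buffer pH 7.4 (4.5-6.0 X 10^4 platelets/µL) incubated with vehicle or drug 10 min at 37 °C; stopped with ice and citric acid. TXB2 measured by direct RIA. Percent inhibition is relative to vehicle controls after background subtraction. IC50 is read from a plot of inhibition vs log concentration.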

[3] = target: T1, Thromboxane-A synthase (Rattus norvegicus); assay: Tested for antihypertensive activity in spontaneously hypertensive rats at 100 mg/kg peroral dosage for 2 days; A means active; format: functional, organism-based; design: dose 100 mg/kg; outline: as §1

SMILES | Activity [1] | IC50 [2] [nM] | Activity [3]
O=c1c2cc(Cl)ccc2nnn1CCCn1ccnc1 | inactive |  | 
O=c1[nH]c2ccc(Cl)cc2c(=O)n1CCCCCCCCCCn1ccnc1 | inactive | 7 | 
CC(Cn1ccnc1)Cn1nnc2ccc(Br)cc2c1=O (configuration not stated) | inactive | 1700 | 
Nc1ccc(Cl)cc1C(=O)NCCCCn1ccnc1 | inactive |  | 
O=c1[nH]c2ccc(Cl)cc2c(=O)n1CCCn1ccnc1 | inactive |  | 
CCc1nc2ccc(Cl)cc2c(=O)n1CCCCn1ccnc1 |  |  | Active
CC(CCn1cnc2ccc(Cl)cc2c1=O)n1ccnc1 (configuration not stated) |  | 8000 | Active
O=c1[nH]c2cc(Cl)ccc2c(=O)n1CCCCCn1ccnc1 |  | 820 | Active
O=c1c2ccccc2ncn1CCCn1ccnc1 | inactive |  | 
Nc1ccccc1C(=O)NCCCn1ccnc1 | inactive |  | 
O=c1c2ccc(Cl)cc2nnn1CCCCn1ccnc1 |  |  | Active
O=c1c2ccccc2ncn1CCCCCCn1ccnc1 |  |  | Active
CC(CNC(=O)c1ccc(Cl)cc1N)Cn1ccnc1 (configuration not stated) |  |  | Active
Nc1ccc(Cl)cc1C(=O)NCCCn1ccnc1 |  |  | Active
O=c1[nH]c2c(C(F)(F)F)cccc2c(=O)n1CCCCCCn1ccnc1 |  |  | Active
O=c1[nH]c2ccc(Br)cc2c(=O)n1CCCn1ccnc1 | inactive | 100 | 
CC(Cn1ccnc1)Cn1c(=O)[nH]c2ccc(Cl)cc2c1=O (configuration not stated) [listing 1 of 3 here] |  | 8 | 
O=c1[nH]c2ccc(Cl)cc2c(=O)n1CCCCCCn1ccnc1 |  | 4 | Active
Nc1ccc(Cl)cc1C(=O)NCCCCCCn1ccnc1 |  |  | Active
O=c1[nH]c2ccccc2c(=O)n1CCCn1ccnc1 | inactive | 600 | 
O=c1c2ccccc2nnn1CCCCCn1ccnc1 | inactive |  | 
Cc1ccc2nnn(CCCCCn3ccnc3)c(=O)c2c1 |  |  | Active
Cc1ccc2nnn(CCCCn3ccnc3)c(=O)c2c1 |  | 60 | Active

SMILES | Activity [1] | IC50 [2] [nM] | Activity [3]
O=c1[nH]c2cc(Cl)ccc2c(=O)n1CCCCCCn1ccnc1 |  | 200 | Active
O=c1c2cc(Cl)ccc2nnn1CCCCCCCCn1ccnc1 |  |  | Active
O=c1c2cc(Cl)ccc2ncn1CCCCCCCCn1ccnc1 |  | 40 | Active
Cc1ccc(N)c(C(=O)NCC(C)Cn2ccnc2)c1 (configuration not stated) | inactive | 1300 | 
O=c1[nH]c2ccc(Cl)cc2c(=O)n1CCCCCCCn1ccnc1 |  | 2 | Active
Cc1ccc2[nH]c(=O)n(CCC(C)n3ccnc3)c(=O)c2c1 (configuration not stated) |  | 70 | Active
Cc1ccc2[nH]c(=O)n(CC(C)Cn3ccnc3)c(=O)c2c1 (configuration not stated) | inactive | 3 | 
O=c1[nH]c2ccccc2c(=O)n1CCCCn1ccnc1 |  |  | Active
O=c1c2ccccc2ncn1CCCCn1ccnc1 |  |  | Active
O=c1c2cc(Cl)ccc2ncn1CCCCn1ccnc1 |  | 500 | Active
O=c1c2cc(Cl)ccc2ncn1CCCCCCn1ccnc1 |  |  | Active
CC(Cn1ccnc1)Cn1nnc2ccc(Cl)cc2c1=O (configuration not stated) | inactive | 900 | 
Nc1cc(Cl)ccc1C(=O)NCCCCn1ccnc1 |  |  | Active
Cc1ccc(N)c(C(=O)NCCCCn2ccnc2)c1 | inactive | 340 | 
O=c1[nH]c2ccc(Cl)cc2c(=O)n1CCCCCCCCn1ccnc1 | inactive |  | 
CC(Cn1ccnc1)Cn1c(=O)[nH]c2ccc(Cl)cc2c1=O (configuration not stated) [listing 2 of 3 here] |  | 10 | 
CC(Cn1ccnc1)Cn1cnc2ccc(Cl)cc2c1=O (configuration not stated) | inactive | 90 | 
CC(Cn1ccnc1)Cn1c(=O)[nH]c2c(Cl)cccc2c1=O (configuration not stated) | inactive | 10 | 
O=c1c2ccccc2nnn1CCCCCCn1ccnc1 |  | 50 | Active
Cc1ccc2[nH]c(=O)n(CCCCn3ccnc3)c(=O)c2c1 |  | 50 | Active
Nc1c(Cl)cccc1C(=O)NCCCCCn1ccnc1 | inactive |  | 
Nc1ccc(Cl)cc1C(=O)NCCCCCCCCn1ccnc1 |  |  | Active
O=c1[nH]c2cc(Cl)ccc2c(=O)n1CCCn1ccnc1 | inactive | 180 | 

SMILES | Activity [1] | IC50 [2] [nM] | Activity [3]
Nc1cc(Cl)ccc1C(=O)NCCCCCn1ccnc1 | inactive |  | 
CC(CCNC(=O)c1cc(Cl)ccc1N)n1ccnc1 (configuration not stated) |  | 500 | Active
CC(CNC(=O)c1cc(Br)ccc1N)Cn1ccnc1 (configuration not stated) | inactive | 290 | 
Cc1ccc2[nH]c(=O)n(CCCn3ccnc3)c(=O)c2c1 | inactive | 20 | 
CC(Cn1ccnc1)Cn1c(=O)[nH]c2cc(Cl)ccc2c1=O (configuration not stated) [listing 1 of 2 here] |  | 3 | 
Cc1nc2ccc(Cl)cc2c(=O)n1CCCCn1ccnc1 |  |  | Active
CC(Cn1ccnc1)Cn1cnc2ccccc2c1=O (configuration not stated) |  |  | Active
O=c1[nH]c2cc(Cl)ccc2c(=O)n1CCCCn1ccnc1 |  | 9 | Active
O=c1[nH]c2c(Cl)cccc2c(=O)n1CCCCCCn1ccnc1 |  |  | Active
O=c1c2ccccc2nnn1CCCCn1ccnc1 |  |  | Active
Cc1ccc2[nH]c(=O)n(CCCCCn3ccnc3)c(=O)c2c1 |  | 30 | Active
O=c1[nH]c2c(C(F)(F)F)cccc2c(=O)n1CCCCn1ccnc1 |  | 50 | Active
O=c1[nH]c2c(Cl)cccc2c(=O)n1CCCCn1ccnc1 |  | 30 | Active
Nc1ccccc1C(=O)NCCCCn1ccnc1 | inactive |  | 
O=c1[nH]c2ccc(Cl)cc2c(=O)n1CCCCCn1ccnc1 |  | 12 | Active
O=c1c2cc(Cl)ccc2nnn1CCCCn1ccnc1 |  | 240 | Active
O=c1[nH]c2ccc(Cl)cc2c(=O)n1CCCCn1ccnc1 [listing 1 of 3 here] |  |  | Active
O=c1c2ccc(Cl)cc2ncn1CCCCn1ccnc1 | inactive |  | 
O=c1c2cc(Cl)ccc2ncn1CCCCCn1ccnc1 | inactive |  | 
O=c1c2cc(Br)ccc2nnn1CCCCn1ccnc1 |  |  | Active
O=c1c2cc(Cl)ccc2nnn1CCCCCCn1ccnc1 |  |  | Active
Cc1ccc2ncn(CCCCn3ccnc3)c(=O)c2c1 |  | 350 | Active
Nc1ccc(Br)cc1C(=O)NCCCCn1ccnc1 |  |  | Active

SMILES | Activity [1] | IC50 [2] [nM] | Activity [3]
CC(CCn1c(=O)[nH]c2c(Cl)cccc2c1=O)n1ccnc1 (configuration not stated) |  | 1000 | Active
Nc1ccc(Cl)cc1C(=O)NCCCCCCCn1ccnc1 | inactive |  | 
O=c1[nH]c2ccc(Br)cc2c(=O)n1CCCCn1ccnc1 |  | 800 | Active
CC(Cn1ccnc1)Cn1c(=O)[nH]c2ccccc2c1=O (configuration not stated) |  | 30 | Active
O=c1c2cc(Cl)ccc2nnn1CCCCCn1ccnc1 |  |  | Active
CC(CNC(=O)c1cc(Cl)ccc1N)Cn1ccnc1 (configuration not stated) |  | 90 | Active
O=c1[nH]c2ccc(Cl)cc2c(=O)n1CCCCn1ccnc1 [listing 2 of 3 here] |  | 7 | 
CC(CCn1c(=O)[nH]c2ccc(Cl)cc2c1=O)n1ccnc1 (configuration not stated) |  | 150 | Active
O=c1c2ccccc2ncn1CCCCCn1ccnc1 |  |  | Active
O=c1c2ccc(Cl)cc2nnn1CCCCCn1ccnc1 |  |  | Active
CC(Cn1ccnc1)Cn1c(=O)[nH]c2ccc(Cl)cc2c1=O (configuration not stated) [listing 3 of 3 here] | inactive |  | 
Nc1ccc(Cl)cc1C(=O)NCCCCCn1ccnc1 |  |  | Active
CC(Cn1ccnc1)Cn1c(=O)[nH]c2c(C(F)(F)F)cccc2c1=O (configuration not stated) |  | 400 | Active
O=c1[nH]c2c(C(F)(F)F)cccc2c(=O)n1CCCCCn1ccnc1 |  | 10 | Active
O=c1[nH]c2ccccc2c(=O)n1CCCCCn1ccnc1 |  | 350 | Active
O=c1[nH]c2ccc(Cl)cc2c(=O)n1CCCCn1ccnc1 [listing 3 of 3 here] |  | 2 | 
O=c1[nH]c2c(Cl)cccc2c(=O)n1CCCCCn1ccnc1 |  | 40 | Active
CC(CCn1c(=O)[nH]c2ccccc2c1=O)n1ccnc1 (configuration not stated) |  | 700 | Active
O=c1[nH]c2ccccc2c(=O)n1CCCCCCn1ccnc1 |  | 40 | Active
Cc1ccc(N)c(C(=O)NCCC(C)n2ccnc2)c1 (configuration not stated) |  | 170 | Active
CC(CCn1c(=O)[nH]c2cc(Cl)ccc2c1=O)n1ccnc1 (configuration not stated) | inactive |  | 
CC(Cn1ccnc1)Cn1c(=O)[nH]c2cc(Cl)ccc2c1=O (configuration not stated) [listing 2 of 2 here] |  |  | Active
O=c1c2ccccc2nnn1CCCn1ccnc1 |  | 1500 | Active
